Laboratory results published in ChEMBL document CHEMBL3351895, “Cytotoxicity of synthesized 1,4-naphthoquinone analogues on selected human cancer cell lines” (Bioorg Med Chem, 2014).

How the values were obtained:
[1] = Cell cycle arrest in human U937 cells assessed as accumulation at subG1 phase at 2 ug/ml after 48 hrs by propidium iodide staining-based flow cytometric analysis (reference value: 1.1%); assay type: functional; details: U-937
Procedure, shortened: (§1)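 U937 cells in complete RPMI 1640 (10% FBS, 25 mM HEPES, 2 mM glutamine) seeded at 2 × 10^6 cells/ml in flasks, recovered 24 h, then treated with compounds in DMSO (2 µg/ml). Cisplatin (10 µM) served as positive control and DMSO as negative control. Cells were harvested at 24 or 48 h and stained with propidium iodide. Phase percentages were gated on singlet cells by flow cytometry. Three independent experiments.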

[2] = Cell cycle arrest in human U937 cells assessed as accumulation at S phase at 2 ug/ml after 48 hrs by propidium iodide staining-based flow cytometric analysis (reference value: 25.7%); assay type: functional; details: U-937; procedure, shortened: as §1
[3] = Cell cycle arrest in human U937 cells assessed as accumulation at subG1 phase at 2 ug/ml after 24 hrs by propidium iodide staining-based flow cytometric analysis (reference value: 15.1%); assay type: functional; details: U-937; procedure, shortened: as §1
HeLa = assay: Cytotoxicity against human HeLa cells assessed as cell survival after 48 hrs by XTT assay
DU-145 = assay: Cytotoxicity against human DU145 cells assessed as cell survival after 48 hrs by XTT assay; details: DU-145, 48 h
[4] = Cell cycle arrest in human U937 cells assessed as accumulation at G2/M phase at 2 ug/ml after 24 hrs by propidium iodide staining-based flow cytometric analysis (reference value: 12.5%); assay type: functional; details: U-937; procedure, shortened: as §1
U-937 [5] = assay: Cytotoxicity against human U937 cells assessed as cell survival after 24 hrs by XTT assay; assay type: functional, cell-based
[6] = Cytotoxicity against human SNO cells assessed as cell survival after 48 hrs by XTT assay
[7] = Cell cycle arrest in human U937 cells assessed as accumulation at G0/G1 phase at 2 ug/ml after 48 hrs by propidium iodide staining-based flow cytometric analysis (reference value: 54.6%); assay type: functional; details: U-937; procedure, shortened: as §1
[8] = Cell cycle arrest in human U937 cells assessed as accumulation at G2/M phase at 2 ug/ml after 48 hrs by propidium iodide staining-based flow cytometric analysis (reference value: 16.6%); assay type: functional; details: U-937; procedure, shortened: as §1
MCF7 = assay: Cytotoxicity against human MCF7 cells assessed as cell survival after 48 hrs by XTT assay; details: MCF7, 48 h
[9] = Cell cycle arrest in human U937 cells assessed as accumulation at G0/G1 phase at 2 ug/ml after 24 hrs by propidium iodide staining-based flow cytometric analysis (reference value: 41.7%); assay type: functional; details: U-937; procedure, shortened: as §1
[10] = Cell cycle arrest in human U937 cells assessed as accumulation at S phase at 2 ug/ml after 24 hrs by propidium iodide staining-based flow cytometric analysis (reference value: 30.7%); assay type: functional; details: U-937; procedure, shortened: as §1
U-937 [11] = assay: Induction of apoptosis in human U937 cells assessed as caspase 3/7 activation at 2 ug/ml after 24 hrs by fluorescence reader relative to control; assay type: functional
Procedure, shortened: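 U937 cells (2 × 10^6/ml, 24 h recovery) were exposed for 24 h to compounds in DMSO (2 µg/ml), with cisplatin 10 µM and DMSO controls. Cells were pelleted and resuspended in RPMI, at least 2 × 10^5 cells per well. (DEVD)2 substrate was added and cells incubated 2 h at 37 °C, 5% CO2, resuspended every 20 min. Fluorescence was read at 544/590 and 544/620 nm.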

PBMC = assay: Cytotoxicity against human PBMC assessed as cell survival after 24 hrs by fluorescence assay
U-937 [12] = assay: Induction of apoptosis in human U937 cells assessed as necrotic cells at 2 ug/ml after 48 hrs by annexin V-FITC/propidium iodide staining-based flow cytometry (reference value: 1.4%); assay type: functional
U-937 [13] = assay: Induction of apoptosis in human U937 cells assessed as viable cells at 2 ug/ml after 24 hrs by annexin V-FITC/propidium iodide staining-based flow cytometry (reference value: 66%); assay type: functional; details: U-937, 24 h, read-out: Activity
U-937 [14] = assay: Induction of apoptosis in human U937 cells assessed as late apoptotic cells at 2 ug/ml after 48 hrs by annexin V-FITC/propidium iodide staining-based flow cytometry (reference value: 11.7%); assay type: functional
U-937 [15] = assay: Induction of apoptosis in human U937 cells assessed as viable cells at 2 ug/ml after 48 hrs by annexin V-FITC/propidium iodide staining-based flow cytometry (reference value: 81.3%); assay type: functional; details: U-937, 48 h, read-out: Activity
U-937 [16] = assay: Induction of apoptosis in human U937 cells assessed as early apoptotic cells at 2 ug/ml after 48 hrs by annexin V-FITC/propidium iodide staining-based flow cytometry (reference value: 5.7%); assay type: functional
U-937 [17] = assay: Induction of apoptosis in human U937 cells assessed as necrotic cells at 2 ug/ml after 24 hrs by annexin V-FITC/propidium iodide staining-based flow cytometry (reference value: 24.7%); assay type: functional
U-937 [18] = assay: Induction of apoptosis in human U937 cells assessed as early apoptotic cells at 2 ug/ml after 24 hrs by annexin V-FITC/propidium iodide staining-based flow cytometry (reference value: 6.3%); assay type: functional
U-937 [19] = assay: Induction of apoptosis in human U937 cells assessed as late apoptotic cells at 2 ug/ml after 24 hrs by annexin V-FITC/propidium iodide staining-based flow cytometry (reference value: 3%); assay type: functional

Row | Compound | Activity [1] [%] | Activity [2] [%] | Activity [3] [%] | IC50 (HeLa) [µM] | IC50 (DU-145) [µM] | Activity [4] [%] | IC50 [6] [µM] | Activity [7] [%] | Activity [8] [%] | IC50 (MCF7) [µM] | Activity [9] [%] | Activity [10] [%] | further results
1 | Cc1cc(O)c2c(c1Cl)C(=O)C=CC2=O | 53.5 | 10.5 | 17.1 | 13.5 | 29.5 | 5.4 | 17.2 | 30.2 | 5.4 | 15.7 | 60.9 | 16.2 | Activity (U-937 [5]): Not toxic
2 | Cc1cc(O)c2c(c1)C(=O)C(O)=CC2=O | 10.6 | 16.1 | 3 | 5.3 | 6.8 | 15.5 | 23.2 | 65.1 | 7.3 | 14.6 | 53.4 | 27.3 | Activity (U-937 [11]): 7.39%; IC50 (PBMC): 54 µM
3 | CC(=O)Oc1cc(OC(C)=O)c2c(OC(C)=O)cc(C)c(Cl)c2c1OC(C)=O | – | – | – | 52.9 | 59.6 | – | 56.9 | – | – | 51.1 | – | – | –
4 | CCOc1cc(C)cc2c1C(=O)C=CC2=O | – | – | – | 29.7 | 15 | – | 25.3 | – | – | 23.7 | – | – | –
5 | COc1cccc2c1C(=O)c1c(O)c3c(c(O)c1C2=O)C[C@@](O)(C(=O)CO)C[C@@H]3O[C@H]1C[C@H](N)[C@H](O)[C@H](C)O1 [DOXORUBICIN] | – | – | – | – | 0.01 | – | 0.01 | – | – | – | – | – | –
6 | COc1c(C)cc(Cl)c2c1C(=O)C=CC2=O | – | – | – | 41.5 | 36.5 | – | 44.9 | – | – | 16.2 | – | – | –
7 | CC(=O)Oc1cc(C)cc2c1C(=O)C=CC2=O | – | – | – | 17.2 | 24.1 | – | 28.1 | – | – | 14.7 | – | – | –
8 | Cc1cc(O)c2c(c1F)C(=O)C=CC2=O | 11.8 | 15.9 | 8.2 | 10.2 | 15.4 | 4.7 | 18.9 | 64.8 | 6.9 | 20.3 | 69.2 | 17.4 | Activity (U-937 [12]): 53.9%; Activity (U-937 [11]): -5.21%; viability at 2 µg/mL (U-937 [13]): 4.5%; IC50 (PBMC): 189 µM; Activity (U-937 [14]): 42.6%; viability at 2 µg/mL (U-937 [15]): 1.6%; Activity (U-937 [5]): Not toxic; Activity (U-937 [16]): 1%; Activity (U-937 [17]): 61.1%; Activity (U-937 [18]): 10.2%; Activity (U-937 [19]): 34.2%
9 | CC(=O)Oc1c(C)cc(Cl)c2c1C(=O)C=CC2=O | – | – | – | 21.8 | 12.5 | – | 28.6 | – | – | 18.7 | – | – | –
10 | COc1cc(C)c(Cl)c2c1C(=O)C=CC2=O | – | – | – | 19.1 | 26.6 | – | 24.6 | – | – | 20.6 | – | – | –
11 | CC(=O)Oc1cc(OC(C)=O)c2c(OC(C)=O)cc(C)cc2c1OC(C)=O | – | – | – | 22.4 | 64.6 | – | 25 | – | – | 82 | – | – | –
12 | CC(=O)Oc1cc(C)c(Cl)c2c1C(=O)C=CC2=O | – | – | – | 26.2 | 25.5 | – | 28.8 | – | – | 37.9 | – | – | –
13 | Cc1cc(Cl)c2c(c1O)C(=O)C=CC2=O | 17.9 | 14.1 | 18.1 | 10.1 | 9.3 | 4.5 | 9.4 | 62.2 | 5.3 | 10 | 65.6 | 11.4 | Activity (U-937 [12]): 60.1%; viability at 2 µg/mL (U-937 [13]): 5%; Activity (U-937 [14]): 36.1%; viability at 2 µg/mL (U-937 [15]): 1.9%; Activity (U-937 [5]): Not toxic; Activity (U-937 [16]): 1.9%; Activity (U-937 [17]): 49.6%; Activity (U-937 [18]): 17.1%; Activity (U-937 [19]): 28.3%
14 | COc1cc(C)cc2c1C(=O)C=CC2=O | – | – | – | 21.1 | 30.7 | – | 22.5 | – | – | 15.3 | – | – | –
15 | CC(=O)Oc1cc(OC(C)=O)c2c(OC(C)=O)c(C)cc(Cl)c2c1OC(C)=O | – | – | – | 27.9 | 81.6 | – | 53.5 | – | – | 57.5 | – | – | –
16 | CCOc1c(C)cc(Cl)c2c1C(=O)C=CC2=O | – | – | – | 33.2 | 26.2 | – | 37.3 | – | – | 32.2 | – | – | –
17 | Cc1ccc2c(c1O)C(=O)C=CC2=O | 15 | 14.6 | 33.8 | 16.4 | 15.4 | 8.6 | 19 | 62.9 | 7 | 15.3 | 43 | 14.2 | Activity (U-937 [12]): 30.3%; Activity (U-937 [11]): -5.14%; viability at 2 µg/mL (U-937 [13]): 15.5%; Activity (U-937 [14]): 43.2%; viability at 2 µg/mL (U-937 [15]): 20.1%; Activity (U-937 [16]): 6.4%; Activity (U-937 [17]): 28.3%; Activity (U-937 [18]): 24.8%; Activity (U-937 [19]): 31.4%
18 | CCOc1cc(C)c(Cl)c2c1C(=O)C=CC2=O | – | – | – | 19 | 25.4 | – | 44.2 | – | – | 40 | – | – | –
19 | Cc1cc(O)c2c(c1)C(=O)C=CC2=O [RAMENTACEONE] | – | – | – | 66.6 | 11.9 | – | 81.4 | – | – | 27.2 | – | – | IC50 (PBMC): 18.4 µM
20 | Cc1cc(O)c2c(c1Br)C(=O)C=CC2=O | 13 | 28.8 | 14.8 | 11.3 | 46.3 | 4.6 | 14.9 | 53 | 17.7 | 15.5 | 63.3 | 16.8 | Activity (U-937 [12]): 53.8%; viability at 2 µg/mL (U-937 [13]): 15.9%; Activity (U-937 [14]): 39%; viability at 2 µg/mL (U-937 [15]): 3.8%; Activity (U-937 [5]): Not toxic; Activity (U-937 [16]): 3.4%; Activity (U-937 [17]): 67.1%; Activity (U-937 [18]): 10%; Activity (U-937 [19]): 7%
